From ChEMBL document CHEMBL1177718, “Phosphoramidate ProTides of 2'-C-methylguanosine as highly potent inhibitors of hepatitis C virus. Study of their in vitro and in vivo properties” (J Med Chem, 2010)

What was measured:
[1] = Metabolic stability in human liver S9 fraction assessed as compound remaining at 10 uM after 30 mins by HPLC analysis in absence of NADP; format: ADME, subcellular; conditions: read-out: Stability
[2] = Metabolic stability in dog intestine S9 fraction assessed as compound remaining at 10 uM after 30 mins by HPLC analysis in presence of NADP; format: ADME, tissue-based, Canis lupus familiaris; conditions: read-out: Stability
[3] = Metabolic stability in dog intestine S9 fraction assessed as compound remaining at 10 uM after 30 mins by HPLC analysis in absence of NADP; format: ADME, tissue-based, Canis lupus familiaris; conditions: read-out: Stability
[4] = Metabolic stability in dog liver S9 fraction assessed as compound remaining at 10 uM after 30 mins by HPLC analysis in absence of NADP; format: ADME, subcellular, Canis lupus familiaris; conditions: read-out: Stability
[5] = Metabolic stability in human intestine S9 fraction assessed as compound remaining at 10 uM after 30 mins by HPLC analysis in absence of NADP; format: ADME, tissue-based; conditions: read-out: Stability
[6] = Metabolic stability in dog liver S9 fraction assessed as compound remaining at 10 uM after 30 mins by HPLC analysis in presence of NADP; format: ADME, subcellular, Canis lupus familiaris; conditions: read-out: Stability
[7] = Metabolic stability in mouse plasma assessed as compound remaining at 1 ug/ml after 30 mins; format: ADME, cell-free; conditions: read-out: Stability
[8] = system: Hepatitis C virus; experiment: Antiviral activity against HCV1b infected in human HuH7 cells assessed as inhibition of viral replication after 48 hrs by luciferase reporter gene assay; format: functional, organism-based, Hepacivirus hominis; conditions: genotype 1b, Huh-7, 48 h
Summary of the method: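 Huh7 cells carrying genotype 1b bicistronic subgenomic replicon, seeded 2 × 10⁴/well without G-418; compounds added 18-24 h later, 48 h exposure; 3× or 4× serial dilutions over 0.0001-10 μM in triplicate/quadruplicate; Renilla luciferase read-out versus untreated cells; EC₅₀ by four-parameter sigmoidal nonlinear regression; at least three independent assays.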

[9] = Cytotoxicity against human HuH7 cells after 72 hrs by celltiter-glo assay; format: cell-based, Huh-7
Summary of the method: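 Replicon 1b Huh7 cells seeded 2 × 10⁴/well; after 24 h, 11 serial 2× dilutions from 100 μM (three repeats each) with no-compound control; 72 h at 37 °C, CO₂, log-phase growth; viability by CellTiter-Glo luminescence; CC₅₀ = concentration giving 50% signal.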

[10] = Metabolic stability in human intestine S9 fraction assessed as compound remaining at 10 uM after 30 mins by HPLC analysis in presence of NADP; format: ADME, tissue-based; conditions: read-out: Stability
[11] = Metabolic stability in human liver S9 fraction assessed as compound remaining at 10 uM after 30 mins by HPLC analysis in presence of NADP; format: ADME, subcellular; conditions: read-out: Stability
[12] = system: Liver; experiment: AUC (0 to 6 hrs) in ICR mouse liver at 50 mg/kg, po by LC-MS/MS analysis; format: ADME, organism-based; parameters: time < 6 hr, dose 50 mg/kg, route oral; conditions: in vivo
[13] = Cytotoxicity against human HEK293 cells after 72 hrs by celltiter-glo assay; format: cell-based
Summary of the method: (§1)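 Cells kept in log phase of growth throughout the cytotoxicity experiments.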

[14] = system: Liver; experiment: Dose normalized AUC in ICR mouse liver at 50 mg/kg, po by LC-MS/MS analysis; format: ADME, organism-based; parameters: dose 50 mg/kg, route oral; conditions: in vivo
[15] = Selectivity index, […] for human Caco-2 cells
[16] = Metabolic stability in cynomolgus monkey plasma assessed as compound remaining at 1 ug/ml after 30 mins; format: ADME, cell-free, Macaca fascicularis; conditions: read-out: Stability
Summary of the method: (§2)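 Duplicate incubations; compound at final 1 μg/mL in plasma preincubated and kept at […]; samples taken at 30 or 240 min, quenched with ice-cold acetonitrile, centrifuged, supernatant diluted with water; parent quantified by LC-MS/MS (Polar-RP column, formic acid water/acetonitrile gradient, positive ion mode); % remaining reported.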

[17] = species on record: Homo sapiens; experiment: Metabolic stability in human plasma assessed as compound remaining at 1 ug/ml after 4 hrs
[18] = system: Plasma; experiment: Dose normalized AUC in ICR mouse plasma at 50 mg/kg, po by LC-MS/MS analysis; format: ADME, organism-based; parameters: dose 50 mg/kg, route oral; conditions: in vivo
[19] = Cytotoxicity against human HepG2 cells after 72 hrs by celltiter-glo assay; format: cell-based; summary of the method: as §1
[20] = Cytotoxicity against human HEL cells after 72 hrs by celltiter-glo assay; format: cell-based; summary of the method: as §1
[21] = Cytotoxicity against human Caco-2 cells after 72 hrs by celltiter-glo assay; format: cell-based; summary of the method: as §1
[22] = Selectivity index, […] for human HuH7 cells; parameters: species or system Huh-7
[23] = Selectivity index, […] for human HEK293 cells
[24] = system: Liver; experiment: AUC (0 to 24 hrs) in ICR mouse liver at 50 mg/kg, po by LC-MS/MS analysis; format: ADME, organism-based; parameters: time < 24 hr, dose 50 mg/kg, route oral; conditions: in vivo
[25] = Metabolic stability in mouse plasma assessed as compound remaining at 1 ug/ml after 4 hrs; format: ADME, cell-free; conditions: read-out: Stability
[26] = Selectivity index, […] for human HepG2 cells
[27] = Cytotoxicity against rat IEC6 cells after 72 hrs by celltiter-glo assay; format: cell-based; summary of the method: as §1
[28] = Selectivity index, […] for human CEM cells; parameters: species or system CCRF-CEM
[29] = Selectivity index, […] for human HEL cells
[30] = Metabolic stability in rat plasma assessed as compound remaining at 1 ug/ml after 30 mins; format: ADME, cell-free; conditions: read-out: Stability; summary of the method: as §2
[31] = Metabolic stability in dog plasma assessed as compound remaining at 1 ug/ml after 4 hrs; format: ADME, cell-free, Canis lupus familiaris; conditions: read-out: Stability; summary of the method: as §2
[32] = Cmax in ICR mouse plasma at 50 mg/kg, po by LC-MS/MS analysis; format: ADME, organism-based; parameters: dose 50 mg/kg, route oral
[33] = Metabolic stability in dog plasma assessed as compound remaining at 1 ug/ml after 30 mins; format: ADME, cell-free, Canis lupus familiaris; conditions: read-out: Stability; summary of the method: as §2
[34] = Metabolic stability in rat plasma assessed as compound remaining at 1 ug/ml after 4 hrs; format: ADME, cell-free; conditions: read-out: Stability; summary of the method: as §2
[35] = species on record: Homo sapiens; experiment: Metabolic stability in human plasma assessed as compound remaining at 1 ug/ml after 30 mins
[36] = Selectivity index, […] for human MT4 cells
[37] = Metabolic stability in cynomolgus monkey plasma assessed as compound remaining at 1 ug/ml after 4 hrs; format: ADME, cell-free, Macaca fascicularis; conditions: read-out: Stability; summary of the method: as §2
[38] = Selectivity index, […] for rat IEC-6 cells
[39] = Cytotoxicity against human CEM cells after 72 hrs by celltiter-glo assay; format: cell-based, CCRF-CEM; summary of the method: as §1
[40] = Cytotoxicity against human MT4 cells after 72 hrs by celltiter-glo assay; format: cell-based; summary of the method: as §1
[41] = Metabolic stability in rat intestine S9 fraction assessed as compound remaining at 10 uM after 30 mins by HPLC analysis in absence of NADP; format: ADME, tissue-based; conditions: read-out: Stability
[42] = Metabolic stability in cynomolgus monkey intestine S9 fraction assessed as compound remaining at 10 uM after 30 mins by HPLC analysis in presence of NADP; format: ADME, tissue-based, Macaca fascicularis; conditions: read-out: Stability
[43] = Metabolic stability in rat liver S9 fraction assessed as compound remaining at 10 uM after 30 mins by HPLC analysis in presence of NADP; format: ADME, subcellular; conditions: read-out: Stability
[44] = Metabolic stability in rat liver S9 fraction assessed as compound remaining at 10 uM after 30 mins by HPLC analysis in absence of NADP; format: ADME, subcellular; conditions: read-out: Stability
[45] = Metabolic stability in cynomolgus monkey intestine S9 fraction assessed as compound remaining at 10 uM after 30 mins by HPLC analysis in absence of NADP; format: ADME, tissue-based, Macaca fascicularis; conditions: read-out: Stability
[46] = Metabolic stability in cynomolgus monkey liver S9 fraction assessed as compound remaining at 10 uM after 30 mins by HPLC analysis in absence of NADP; format: ADME, subcellular, Macaca fascicularis; conditions: read-out: Stability
[47] = Metabolic stability in cynomolgus monkey liver S9 fraction assessed as compound remaining at 10 uM after 30 mins by HPLC analysis in presence of NADP; format: ADME, subcellular, Macaca fascicularis; conditions: read-out: Stability
[48] = Metabolic stability in rat intestine S9 fraction assessed as compound remaining at 10 uM after 30 mins by HPLC analysis in presence of NADP; format: ADME, tissue-based; conditions: read-out: Stability
[49] = Oral bioavailability in cynomolgus monkey at 50 mg/kg; format: ADME, organism-based, Macaca fascicularis; conditions: in vivo
[50] = Oral bioavailability in ICR mouse at 50 mg/kg; format: ADME, organism-based; conditions: in vivo

Row | Structure (SMILES) | remaining at 0.5 h, 10 µM [1] [%] | remaining at 0.5 h, 10 µM [5] [%] | remaining at 0.5 h, 1 ug/ml [7] [%] | EC50 [8] [µM] | CC50 at 72 h [9] [µM] | remaining at 0.5 h, 10 µM [10] [%] | remaining at 0.5 h, 10 µM [11] [%] | AUC [12] [ng·h/g] | AUC [14] [ng·h/g] | remaining at 0.5 h, 1 ug/ml [16] [%] | AUC [18] [ng·h/mL] | AUC [24] [ng·h/g] | remaining at 0.5 h, 1 ug/ml [30] [%] | Cmax [32] [ng/mL] | remaining at 0.5 h, 1 ug/ml [33] [%] | remaining at 0.5 h, 1 ug/ml [35] [%] | further results
1 | C[C@@]1(O)[C@H](O)[C@@H](COP(=O)(N[C@@H](Cc2ccccc2)C(=O)OCc2ccccc2)Oc2cccc3ccccc23)O[C@H]1n1cnc2c(=O)[nH]c(N)nc21 (stereo partly specified) | 20 | 5 | 1 | 1.2 | > 100 | 0 | 0 | – | – | – | – | – | – | – | – | – | remaining at 0.5 h, 10 µM [2]: 0%; remaining at 0.5 h, 10 µM [3]: 0%; remaining at 0.5 h, 10 µM [4]: 15%; remaining at 0.5 h, 10 µM [6]: 4%
2 | C[C@H](NP(=O)(OC[C@H]1O[C@@H](n2cnc3c(=O)[nH]c(N)nc32)[C@](C)(O)[C@@H]1O)Oc1cccc2ccccc12)C(=O)O[C@@H](C)c1ccccc1 (stereo partly specified) | – | – | 3.1 | 0.08 | > 100 | – | – | 2596 | 108 | 100 | 85 | 5390 | 0.8 | 1380 | 97 | 100 | CC50 at 72 h [13]: > 100 µM; Selectivity Index [15]: >=1000; remaining at 4 h, 1 ug/ml [17]: 99%; CC50 at 72 h [19]: > 100 µM; CC50 at 72 h [20]: > 100 µM; CC50 at 72 h [21]: > 100 µM; Selectivity Index [22]: >=1000; Selectivity Index [23]: >=1000; remaining at 4 h, 1 ug/ml [25]: 0%; Selectivity Index [26]: >=1000; CC50 at 72 h [27]: > 100 µM; Selectivity Index [28]: >=1000; Selectivity Index [29]: >=1000; remaining at 4 h, 1 ug/ml [31]: 92%; remaining at 4 h, 1 ug/ml [34]: 0%; Selectivity Index [36]: >=1000; remaining at 4 h, 1 ug/ml [37]: 100%; Selectivity Index [38]: >=1000; CC50 at 72 h [39]: 82 µM; CC50 at 72 h [40]: 87 µM
3 | C[C@H](NP(=O)(OC[C@H]1O[C@@H](n2cnc3c(=O)[nH]c(N)nc32)[C@](C)(O)[C@@H]1O)Oc1cccc2ccccc12)C(=O)OCc1ccccc1 (stereo partly specified) | 41 | 49 | 1.1 | 0.062 | > 100 | 0 | 27 | – | – | 54 | – | – | 1.3 | – | 67 | 58 | remaining at 0.5 h, 10 µM [41]: 46%; remaining at 0.5 h, 10 µM [42]: 0%; remaining at 0.5 h, 10 µM [43]: 0%; remaining at 0.5 h, 10 µM [44]: 0%; remaining at 0.5 h, 10 µM [45]: 30%; remaining at 0.5 h, 10 µM [46]: 32%; remaining at 0.5 h, 10 µM [47]: 0%; remaining at 0.5 h, 10 µM [48]: 30%
4 | C[C@@]1(O)[C@H](O)[C@@H](CO)O[C@H]1n1cnc2c(=O)[nH]c(N)nc21 [2'-B-METHYL-GUANOSINE] | – | – | – | 3.5 | > 100 | – | – | 16510 | 737 | – | 411 | 36868 | – | 5200 | – | – | bioavailability [49]: 10%; bioavailability [50]: 85%
